Shown are actives, neighbours in structure and some others; about 3.5% of the full set was active somewhere.
RGS4 inh – RGS4 inhibitors, primary screen, cell-based, HEK293 M3R inducible RGS4, calcium flux; 310,000 compounds, 0.45% hits; B-score at 10 µM; Fluo-4 calcium flux; stronger effect = higher value; triggered by carbachol at its EC20; Regulator of G-protein signaling 4 (Homo sapiens), P49798;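 active means B-score, a plate-corrected calcium signal, over three deviations above library mean, with baseline fluorescence within five deviations of library mean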;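 further: RGS4 expression induced by doxycycline in cells with stable M3 receptor; B-score is computed from the integrated fluorescence ratio over baseline after carbachol; higher B-score means a larger calcium signal and so more RGS4 inhibition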
Target sequence (P49798 whole entry, looked up): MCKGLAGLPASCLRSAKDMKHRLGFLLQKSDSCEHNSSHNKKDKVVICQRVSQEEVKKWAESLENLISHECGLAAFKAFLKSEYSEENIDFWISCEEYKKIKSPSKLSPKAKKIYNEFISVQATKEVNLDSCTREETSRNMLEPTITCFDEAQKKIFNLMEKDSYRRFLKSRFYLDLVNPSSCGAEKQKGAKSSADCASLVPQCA
MrgX1 ag – agonists of human MrgX1 receptor, primary screen, HEK293 cells, Fluo-4 calcium flux; AID 588627, 2011; Mas-related G-protein coupled receptor member X1 (Homo sapiens), Q96LB2; B-score at 10 µM; Fluo-4 calcium fluorescence, agonist mode; stronger effect = higher value; 310,000 compounds, 0.44% hits;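 active means calcium response B-score plate-corrected fluorescence ratio at least 3 library SD, with starting fluorescence B-score inside 5 SD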
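times = overnight plating, then 30 min 37 °C plus 30 min room-temperature dye loading | assay system = stable human MrgX1 HEK293 cell line | input = fifteen thousand cells per well | signal = kinetic calcium dye fluorescence, Fluo-4 NW | dosing = compound delivered in addition one of three | read-out = B-scored fluorescence response ratio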
MrgX1 allo act – positive allosteric modulators of MrgX1, primary screen, HEK293 cells, Fluo-4 calcium flux | Mas-related G-protein coupled receptor member X1 (Homo sapiens), Q96LB2 | FDSS; stronger effect = higher value | B-score at 10 µM | 310,000 compounds, 0.63% hits | AID 588675, 2011;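 active means plate-corrected calcium response at least 3 library SD above typical, normal starting fluorescence, not activating the receptor alone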;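 further: compound read alongside a low EC10 to EC30 dose of BAM8-22 agonist; peak minus trough fluorescence over baseline measured at the second addition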
RGS4 act – RGS4 potentiators or activators, primary screen, cell-based, HEK293 M3R inducible RGS4, calcium flux; carbachol calcium flux Fluo4; stronger effect = lower value; B-score at 10 µM; 310,000 compounds, 0.92% hits; AID 463111, 2010;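 active means B-score of the integrated calcium signal more than 4 SD below the library mean, with starting fluorescence not abnormally high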;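 further: negative B-score means reduced calcium response which marks RGS4 activation or potentiation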
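test system = HEK293 cells with stable M3R and inducible RGS4 | schedule = recording 10 s baseline at 1 Hz, 100 s post-agonist | technique = Fluo4-AM (2 µM) calcium-flux fluorescence, kinetic read | measure = Agonist-evoked peak-minus-minimum fluorescence over baseline, integrated ratio, B score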
MrgX1 antagonist – antagonists of human MrgX1 receptor, primary screen, HEK293 cells, Fluo-4 calcium flux | Mas-related G-protein coupled receptor member X1 (Homo sapiens), Q96LB2 | BAM8-22 antagonism; stronger effect = lower value | B-score at 10 µM | 310,000 compounds, 1.3% hits | AID 588676, 2011;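 active means calcium-response B-score plate-corrected more than 3 library SD below zero, starting fluorescence within 5 deviations, no agonist response on first addition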;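 further: peak minus trough fluorescence over baseline after final BAM8-22 challenge near maximal dose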
Numbers without * were called inactive; i = inactive; nt = no result shown.

SMILES	RGS4 inh	MrgX1 ag	MrgX1 allo act	RGS4 act	MrgX1 antagonist
COCCCn1c(SCC(=O)N2CC(=O)Nc3ccccc32)nnc1-c1ccoc1C	i	i	i	i	i
O=C(Cc1c[nH]c2ccccc12)N/N=C/c1ccccc1O	i	i	i	i	i
CCn1c(=O)c(C(=O)NNC(=O)c2ccc(Cl)cc2Cl)c(O)c2ccccc21	i	69*	i	-7.8*	i
COc1cccc(OCc2cc(C(=O)N(C)CCOc3ccc(C)cc3)no2)c1	i	i	i	i	i
O=C1CCN1C1(C(=O)NC2CCCCC2)CCCC1	i	i	i	i	i
C=C1SC(=Nc2c(C)cccc2Cl)N(C(=O)c2sc3ccccc3c2Cl)C12CCCCC2	i	i	i	i	-5.1*
CCCc1cc(=O)oc2c(C)c(O[C@@H]3O[C@H](CO)[C@@H](O)[C@H](O)[C@H]3O)ccc12	i	i	i	i	i
CCOC(=O)[C@@H]1[C@H]2COc3ccc(Br)cc3[C@@H]2N2C(=O)N(c3cccc(F)c3)C(=O)[C@@]12C	i	i	i	i	i
Cc1sc(NC(=O)c2ccco2)nc1-c1ccc2c(c1)CC(C)N2C(=O)C1CC1 (stereo not given)	i	i	i	-7.1*	i
O=C(COC(=O)c1ccc(-c2ccc([N+](=O)[O-])cc2)o1)NC(=O)NC1CCCCC1	i	i	i	-7*	i
CN(C(=O)COC(=O)c1ccccc1Nc1ccccc1)c1c(N)n(Cc2ccccc2)c(=O)[nH]c1=O	i	i	i	i	-7*
Cc1ccc(C)c(NC(=O)/C(C#N)=C/c2ccc(Sc3nncn3C)c([N+](=O)[O-])c2)c1	6.2*	i	i	i	i
Cc1ccn2c(c1)nc(=S)n2C(=O)c1ccco1	i	i	i	i	i
O=c1/c(=C\c2cc([N+](=O)[O-])cc([N+](=O)[O-])c2O)sc2nc3ccccc3n12	nt	29*	i	nt	i
CC1(NC(=O)NCc2ccccc2)CCS(=O)(=O)C1 (stereo not given)	i	i	i	i	i
OC1(c2cccs2)CN(c2ccc(Br)cc2)C2=[N+]1CCCS2 (stereo not given)	i	i	13*	-7.2*	i
COc1ccc(S(=O)(=O)N2CCOC23CCN(S(=O)(=O)c2cccs2)CC3)cc1	i	nt	nt	i	nt
Cc1ccccc1Nc1nnc(SCC2CCCCO2)s1 (stereo not given)	i	i	i	i	i
CN1CCN(C2CCCCC2NS(=O)(=O)c2ccc(Cl)cc2)CC1 (stereo not given)	i	i	i	i	i
COc1ccc(/C=N\NC(=O)c2cc3c(ccc4ccccc43)o2)cc1O	i	i	i	-7.2*	i
Nc1nonc1NC(=O)NN=C1CCCCC1	i	i	i	i	-5.9*
CC1=C(C)CS(=O)N(c2ccc(S(N)(=O)=O)cc2)C1 (stereo not given)	i	53*	i	i	i
CC(=O)N1CC[n+]2c(-c3ccc(Cl)cc3)csc21	i	i	i	i	i
COc1cccc(CNc2cccc3cccnc23)c1O	i	i	15*	i	i
CN(CCCN1CCCCC1)C(=O)c1cc(COc2ccc(F)cc2F)on1	i	i	i	i	-7.3*
COc1ccc(/C=C2\C(=N)N3N=C(CC(=O)N4CCCCC4)SC3=NC2=O)cc1	i	38*	i	i	i
Cc1cccc2sc(N(CCCN(C)C)C(=O)c3ccc(Cl)s3)nc12	i	i	i	-8.3*	i
Nc1nc(SCC(=O)NC2CCCCC2)n[nH]1	i	i	i	i	i
Cc1occc1C(=O)NC(C)C1CCCO1 (stereo not given)	i	i	i	i	-9.3*
